Experimental data: ChEMBL document CHEMBL1152610, “3- and 6-Substituted 2-amino-4,5,6,7-tetrahydrothieno[2,3-c]pyridines as A1 adenosine receptor allosteric modulators and antagonists” (Bioorg Med Chem, 2009)
Active and inactive are the calls of the source. The calls are words filed in the database; no cut-off is given here.

Experiments:
[1] = biological target: T1, Adenosine receptor A1 (Homo sapiens) (UniProt P30542); assay: Allosteric modulatory activity at human adenosine A1 receptor expressed in CHOk1 cells assessed as [125I]-ABA-receptor-G protein ternary complex remaining after 10 mins of radioligand dissociation at 50 uM by dissociation kinetic binding assay; format: cell-based
T1 sequence (whole entry): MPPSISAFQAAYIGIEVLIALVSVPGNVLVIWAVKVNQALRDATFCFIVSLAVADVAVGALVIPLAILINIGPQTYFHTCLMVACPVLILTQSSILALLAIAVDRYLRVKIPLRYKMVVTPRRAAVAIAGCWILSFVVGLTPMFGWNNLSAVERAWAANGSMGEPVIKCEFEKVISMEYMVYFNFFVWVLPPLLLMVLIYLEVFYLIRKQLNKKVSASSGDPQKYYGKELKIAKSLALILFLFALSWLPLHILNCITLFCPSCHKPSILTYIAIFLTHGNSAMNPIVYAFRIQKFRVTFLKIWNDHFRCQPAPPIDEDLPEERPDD
How it was run: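 Membranes (10 μg) from CHO-K1 cells stably expressing human A1AR were equilibrated for 90 min at room temperature with 0.5 nM [125I]-ABA in 10 mM HEPES pH 7.2, 0.5 mM MgCl2 and 1 U/mL adenosine deaminase. Modulator (0.1–50 μM final) was added for 30 min. Dissociation was started with 100 μM orthosteric antagonist plus 25 μM GTPγS for 10 min, then samples were filtered and counted. K-score is the % specific binding remaining; EC50 comes from a variable-slope sigmoidal fit.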

[2] = biological target: T1, Adenosine receptor A1 (Homo sapiens); assay: Agonist activity at human adenosine A1 receptor expressed in CHOk1 cells assessed as potentiation of R-PIA-induced ERK1/2 phosphorylation at 3 uM; format: functional, cell-based
How it was run: (§1)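 FlpIn-CHO cells stably expressing human A1AR were seeded at 50,000/well and kept in serum-free DMEM/20 mM HEPES for at least 4 h. They were pretreated for 30 min with 1 U/mL adenosine deaminase, then for 30 min at 37 °C with compound at 3 or 10 μM.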

[3] = biological target: T1, Adenosine receptor A1 (Homo sapiens); assay: Agonist activity at human adenosine A1 receptor expressed in CHOk1 cells assessed as induction of ERK1/2 phosphorylation at 10 uM relative to R-PIA; format: functional, cell-based; how it was run: as §1
Adenosine receptor A1 [4] = biological target: T2, Adenosine receptor A1 (Homo sapiens, UniProt P30542); assay: Allosteric modulatory activity at human adenosine A1 receptor expressed in CHOk1 cells assessed as drug level causing half maximal allosteric effect on [125I]-ABA dissociation from receptor-G protein ternary complex by dissociation kinetic binding assay; format: cell-based
T2 sequence (P30542 whole entry): T1 sequence (whole entry)

[5] = biological target: T1, Adenosine receptor A1 (Homo sapiens); assay: Agonist activity at human adenosine A1 receptor expressed in CHOk1 cells assessed as potentiation of R-PIA-induced ERK1/2 phosphorylation at 10 uM; format: functional, cell-based; how it was run: as §1
Adenosine receptor A1 [6] = biological target: T2, Adenosine receptor A1; assay: Antagonist activity at human adenosine A1 receptor expressed in CHOk1 cells assessed as inhibition of R-PIA-induced ERK1/2 phosphorylation; format: functional, cell-based; conditions: read-out: pA2 (converted)
How it was run: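 Human A1AR FlpIn-CHO cells were serum-starved and pretreated for 30 min with 1 U/mL adenosine deaminase. Modulator (0.3, 1, 3, 10 or 30 μM) or none was then added for 30 min at 37 °C. Full R-PIA concentration–response curves followed, with 5 min stimulation. ERK1/2 phosphorylation was measured by AlphaScreen SureFire and normalized to the 6 min 3% FBS response.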

| Activity [1] [%] | Activity [2] | Activity [3] | EC50 (Adenosine receptor A1 [4]) [µM] | Activity [5] | Kb (Adenosine receptor A1 [6]) [µM] | Structure (SMILES) |
| --- | --- | --- | --- | --- | --- | --- |
| 14.8 | inactive | inactive | > 20 | inactive | – | CN1CCc2c(sc(N)c2C#N)C1 |
| 66.1 | inactive | inactive | 12.1 | inactive | – | CC(C)(C)OC(=O)N1CCc2c(sc(N)c2C(=O)O)C1 |
| 77.1 | inactive | inactive | 11.6 | inactive | – | CN1CCc2c(sc(N)c2C(=O)O)C1 |
| 19.8 | inactive | inactive | > 20 | inactive | – | CN1CCc2c(sc(N)c2C(N)=O)C1 |
| 68.3 | inactive | inactive | 8 | inactive | – | Nc1sc2c(c1C(=O)O)CCN(Cc1ccccc1)C2 |
| 14.9 | inactive | inactive | > 20 | inactive | – | CCOC(=O)c1c(N)sc2c1CCN(C)C2 |
| 58.5 | inactive | inactive | 11.7 | inactive | – | CCOC(=O)c1c(N)sc2c1CCNC2 |
| 82.5 | inactive | inactive | 7.2 | inactive | 0.372 | CCOC(=O)c1c(N)sc2c1CCN(C(=O)[C@H](Cc1ccccc1)NC(=O)OC(C)(C)C)C2 |
| 44.9 | inactive | inactive | 10.3 | inactive | – | CCOC(=O)c1c(N)sc2c1CCN(Cc1ccccc1)C2 [TINORIDINE] |
| 55.4 | inactive | inactive | 7.8 | inactive | – | Nc1sc2c(c1C(=O)NNc1ccccc1)CCN(Cc1ccccc1)C2 |
| 32.8 | inactive | inactive | 13.2 | inactive | 0.832 | CCOC(=O)c1c(N)sc2c1CCN(C(=O)OC(C)(C)C)C2 |
| 36 | inactive | inactive | > 20 | inactive | – | Nc1sc2c(c1C(=O)NCc1cccc(Cl)c1)CCN(Cc1ccccc1)C2 |
| 83.1 | inactive | inactive | 11.5 | inactive | – | CN1CCc2c(sc(N)c2C(=O)NNc2ccccc2)C1 |
| 22.9 | inactive | inactive | > 20 | inactive | – | CC(C)(C)OC(=O)N1CCc2c(sc(N)c2C#N)C1 |
| 46.9 | inactive | inactive | 15.5 | inactive | – | Nc1sc2c(c1C(=O)NCc1cccc(C(F)(F)F)c1)CCN(Cc1ccccc1)C2 |
| 93.2 | inactive | inactive | 7.9 | inactive | – | CCOC(=O)c1c(N)sc2c1CCN(C(=O)[C@H](CSC(c1ccccc1)(c1ccccc1)c1ccccc1)NC(=O)OC(C)(C)C)C2 |
| 52 | inactive | inactive | 15.2 | inactive | – | N#Cc1c(N)sc2c1CCN(Cc1ccccc1)C2 |
| 85.7 | inactive | inactive | 4.4 | inactive | – | CN1CCc2c(sc(N)c2C(=O)NN)C1 |
| 92.9 | inactive | inactive | 9.1 | inactive | 1.82 | CCOC(=O)c1c(N)sc2c1CCN(C(=O)[C@@H](Cc1ccc(Cl)cc1)N(C)C(=O)OC(C)(C)C)C2 |
| 87.2 | inactive | inactive | 12 | inactive | – | CN1CCc2c(sc(N)c2C(=O)NCc2ccccc2)C1 |
| 19.1 | inactive | inactive | > 20 | inactive | – | NC(=O)c1c(N)sc2c1CCN(Cc1ccccc1)C2 |
| 82.9 | inactive | inactive | 8.9 | inactive | – | NNC(=O)c1c(N)sc2c1CCN(Cc1ccccc1)C2 |
| 37.6 | inactive | inactive | 13.1 | inactive | – | Nc1sc2c(c1C(=O)NCc1ccccc1)CCN(Cc1ccccc1)C2 |
| 88 | inactive | inactive | 13.2 | inactive | – | CN1CCc2c(sc(N)c2C(=O)NCc2cccc(Cl)c2)C1 |
| 32.6 | Active | – | > 20 | Active | – | Nc1sc2c(c1C(=O)c1ccc(Cl)cc1)CCN(Cc1ccccc1)C2 |
